# Reference: ChEMBL document CHEMBL1287651, “Synthesis and in vitro antibacterial activity of fluoroquinolone derivatives containing 3-(N'-alkoxycarbamimidoyl)-4-(alkoxyimino) pyrrolidines” (2010)
# How the values were obtained:
# Type in all cases: functional
# [1] = tested on: Staphylococcus epidermidis; assay: Antibacterial activity against methicillin-resistant Staphylococcus epidermidis 09-3 after 18 to 24 hrs by twofold serial dilution method
# Outline: (§1)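 Standard twofold serial agar dilution method on agar media for MIC determination. Screened against representative Gram-positive and Gram-negative strains. Levofloxacin and GMFX served as control drugs.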
# [2] = tested on: Pseudomonas aeruginosa; assay: Antibacterial activity against Pseudomonas aeruginosa 09-33 after 18 to 24 hrs by twofold serial dilution method
# Outline: (§2)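 MIC determined by the standard twofold serial dilution method on agar media, screening against Gram-positive and Gram-negative strains. Levofloxacin and gemifloxacin were run alongside as reference drugs.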
# [3] = tested on: Escherichia coli; assay: Antibacterial activity against Escherichia coli ATCC 25922 after 18 to 24 hrs by twofold serial dilution method; outline: as §2
# [4] = tested on: Enterococcus faecium; assay: Antibacterial activity against Enterococcus faecium 08-2 after 18 to 24 hrs by twofold serial dilution method; outline: as §2
# [5] = tested on: Pseudomonas aeruginosa; assay: Antibacterial activity against Pseudomonas aeruginosa ATCC 27853 after 18 to 24 hrs by twofold serial dilution method; outline: as §2
# [6] = tested on: Pseudomonas aeruginosa; assay: Antibacterial activity against Pseudomonas aeruginosa 09-32 after 18 to 24 hrs by twofold serial dilution method; outline: as §2
# [7] = tested on: Staphylococcus aureus; assay: Antibacterial activity against Staphylococcus aureus ATCC […] after 18 to 24 hrs by twofold serial dilution method; outline: as §2
# [8] = tested on: Staphylococcus epidermidis; assay: Antibacterial activity against methicillin-resistant Staphylococcus epidermidis 09-2 after 18 to 24 hrs by twofold serial dilution method; outline: as §1
# [9] = tested on: Klebsiella pneumoniae; assay: Antibacterial activity against Klebsiella pneumoniae 09-22 after 18 to 24 hrs by twofold serial dilution method; outline: as §2
# [10] = tested on: Staphylococcus epidermidis; assay: Antibacterial activity against methicillin-sensitive Staphylococcus epidermidis 09-3 after 18 to 24 hrs by twofold serial dilution method; outline: as §1
# [11] = tested on: Pseudomonas aeruginosa; assay: Antibacterial activity against Pseudomonas aeruginosa 09-35 after 18 to 24 hrs by twofold serial dilution method; outline: as §2
# [12] = tested on: Staphylococcus epidermidis; assay: Antibacterial activity against methicillin-resistant Staphylococcus epidermidis 09-4 after 18 to 24 hrs by twofold serial dilution method; outline: as §1
# [13] = tested on: Staphylococcus aureus; assay: Antibacterial activity against methicillin-sensitive Staphylococcus aureus 08-2 after 18 to 24 hrs by twofold serial dilution method; outline: as §1
# [14] = tested on: Escherichia coli; assay: Antibacterial activity against Escherichia coli 08-22 after 18 to 24 hrs by twofold serial dilution method; outline: as §2
# [15] = tested on: Streptococcus pneumoniae; assay: Antibacterial activity against Streptococcus pneumoniae 08-4 after 18 to 24 hrs by twofold serial dilution method; outline: as §2
# [16] = tested on: Staphylococcus epidermidis; assay: Antibacterial activity against methicillin-sensitive Staphylococcus epidermidis 09-6 after 18 to 24 hrs by twofold serial dilution method; outline: as §1
# [17] = tested on: Klebsiella pneumoniae; assay: Antibacterial activity against Klebsiella pneumoniae 09-21 after 18 to 24 hrs by twofold serial dilution method; outline: as §2
# [18] = tested on: Enterococcus faecalis; assay: Antibacterial activity against Enterococcus faecalis 08-10 after 18 to 24 hrs by twofold serial dilution method; outline: as §2
# [19] = tested on: Enterococcus faecalis; assay: Antibacterial activity against Enterococcus faecalis 08-12 after 18 to 24 hrs by twofold serial dilution method; outline: as §2
# [20] = tested on: Streptococcus pneumoniae; assay: Antibacterial activity against Streptococcus pneumoniae 08-2 after 18 to 24 hrs by twofold serial dilution method; outline: as §2
# [21] = tested on: Escherichia coli; assay: Antibacterial activity against Escherichia coli 08-21 after 18 to 24 hrs by twofold serial dilution method; outline: as §2
# [22] = tested on: Enterococcus faecium; assay: Antibacterial activity against Enterococcus faecium 08-7 after 18 to 24 hrs by twofold serial dilution method; outline: as §2
# [23] = tested on: Klebsiella pneumoniae; assay: Antibacterial activity against Klebsiella pneumoniae 09-23 after 18 to 24 hrs by twofold serial dilution method; outline: as §2
# [24] = tested on: Staphylococcus aureus; assay: Antibacterial activity against methicillin-resistant Staphylococcus aureus 08-1 after 18 to 24 hrs by twofold serial dilution method; outline: as §1
# [25] = tested on: Pseudomonas aeruginosa; assay: Antibacterial activity against Pseudomonas aeruginosa 09-34 after 18 to 24 hrs by twofold serial dilution method; outline: as §2
smiles,measurement,setting,value
CCO/N=C(/N)C1CN(c2nc3c(cc2F)c(=O)c(C(=O)O)cn3-c2ccc(F)cc2F)C/C1=N\OC (stereo not given),MIC,[1],0.25 µg/mL
same,MIC,[2],> 128 µg/mL
same,MIC,[3],> 128 µg/mL
same,MIC,[4],> 128 µg/mL
same,MIC,[5],> 128 µg/mL
same,MIC,[6],> 128 µg/mL
same,MIC,[7],0.125 µg/mL
same,MIC,[8],2 µg/mL
same,MIC,[9],32 µg/mL
same,MIC,[10],0.125 µg/mL
same,MIC,[11],> 128 µg/mL
same,MIC,[12],0.25 µg/mL
same,MIC,[13],0.25 µg/mL
same,MIC,[14],> 128 µg/mL
same,MIC,[15],> 128 µg/mL
same,MIC,[16],0.25 µg/mL
same,MIC,[17],> 128 µg/mL
same,MIC,[18],> 128 µg/mL
same,MIC,[19],> 128 µg/mL
same,MIC,[20],> 128 µg/mL
same,MIC,[21],> 128 µg/mL
same,MIC,[22],> 128 µg/mL
same,MIC,[23],> 128 µg/mL
same,MIC,[24],0.25 µg/mL
same,MIC,[25],> 128 µg/mL
CCO/N=C1\CN(c2c(F)cc3c(=O)c(C(=O)O)cn(C4CC4)c3c2F)CC1/C(N)=N\OC (stereo not given),MIC,[1],0.125 µg/mL
same,MIC,[2],> 128 µg/mL
same,MIC,[3],64 µg/mL
same,MIC,[4],> 128 µg/mL
same,MIC,[5],8 µg/mL
same,MIC,[6],16 µg/mL
same,MIC,[7],0.125 µg/mL
same,MIC,[8],0.25 µg/mL
same,MIC,[9],0.25 µg/mL
same,MIC,[10],0.25 µg/mL
same,MIC,[11],16 µg/mL
same,MIC,[12],0.5 µg/mL
same,MIC,[13],0.125 µg/mL
same,MIC,[14],> 128 µg/mL
same,MIC,[15],0.25 µg/mL
same,MIC,[16],0.25 µg/mL
same,MIC,[17],> 128 µg/mL
same,MIC,[18],32 µg/mL
same,MIC,[19],> 128 µg/mL
same,MIC,[20],32 µg/mL
same,MIC,[21],> 128 µg/mL
same,MIC,[22],0.25 µg/mL
same,MIC,[23],> 128 µg/mL
same,MIC,[24],0.25 µg/mL
same,MIC,[25],> 128 µg/mL
CCO/N=C1\CN(c2nc3c(cc2F)c(=O)c(C(=O)O)cn3C2CC2)CC1/C(N)=N\OC (stereo not given),MIC,[1],0.125 µg/mL
same,MIC,[2],> 128 µg/mL
same,MIC,[3],> 128 µg/mL
same,MIC,[4],> 128 µg/mL
same,MIC,[5],64 µg/mL
same,MIC,[6],64 µg/mL
same,MIC,[7],0.5 µg/mL
same,MIC,[8],128 µg/mL
same,MIC,[9],1 µg/mL
same,MIC,[10],0.25 µg/mL
same,MIC,[11],64 µg/mL
same,MIC,[12],0.25 µg/mL
same,MIC,[13],0.25 µg/mL
same,MIC,[14],> 128 µg/mL
same,MIC,[15],0.25 µg/mL
same,MIC,[16],0.25 µg/mL
same,MIC,[17],> 128 µg/mL
same,MIC,[18],> 128 µg/mL
same,MIC,[19],> 128 µg/mL
same,MIC,[20],128 µg/mL
same,MIC,[21],> 128 µg/mL
same,MIC,[22],> 128 µg/mL
same,MIC,[23],> 128 µg/mL
same,MIC,[24],0.25 µg/mL
same,MIC,[25],> 128 µg/mL
CCO/N=C(/N)C1CN(c2nc3c(cc2F)c(=O)c(C(=O)O)cn3C2CC2)C/C1=N\OC (stereo not given),MIC,[1],0.25 µg/mL
same,MIC,[2],> 128 µg/mL
same,MIC,[3],> 128 µg/mL
same,MIC,[4],> 128 µg/mL
same,MIC,[5],> 128 µg/mL
same,MIC,[6],> 128 µg/mL
same,MIC,[7],2 µg/mL
same,MIC,[8],2 µg/mL
same,MIC,[9],16 µg/mL
same,MIC,[10],0.25 µg/mL
same,MIC,[11],> 128 µg/mL
same,MIC,[12],0.125 µg/mL
same,MIC,[13],2 µg/mL
same,MIC,[14],> 128 µg/mL
same,MIC,[15],> 128 µg/mL
same,MIC,[16],0.25 µg/mL
same,MIC,[17],> 128 µg/mL
same,MIC,[18],> 128 µg/mL
same,MIC,[19],> 128 µg/mL
same,MIC,[20],> 128 µg/mL
same,MIC,[21],> 128 µg/mL
same,MIC,[22],> 128 µg/mL
same,MIC,[23],> 128 µg/mL
same,MIC,[24],2 µg/mL
same,MIC,[25],> 128 µg/mL
